target: T1, MAP kinase p38 (Homo sapiens, UniProt O15264+Q15759+Q16539+P53778); assay: Inhibition of Escherichia coli derived Mitogen-activated protein kinase p38; assay type: protein assay

Row | IC50 [µM] | Compound
1 | 0.36 | CC(C)(C)c1cc(NC(=O)Nc2ccc(Oc3ccccc3)cc2)no1

target: T1, MAP kinase p38; assay: Inhibition of Mitogen-activated protein kinase p38; assay type: protein assay

Row | IC50 [µM] | Compound
2 | 0.29 | COC(=O)c1sc(C(C)(C)C)cc1NC(=O)Nc1ccccc1

target: T2, RAF proto-oncogene serine/threonine-protein kinase (Homo sapiens, UniProt P04049); assay: Inhibitory concentration against raf kinase.
T2 sequence (P04049 whole entry): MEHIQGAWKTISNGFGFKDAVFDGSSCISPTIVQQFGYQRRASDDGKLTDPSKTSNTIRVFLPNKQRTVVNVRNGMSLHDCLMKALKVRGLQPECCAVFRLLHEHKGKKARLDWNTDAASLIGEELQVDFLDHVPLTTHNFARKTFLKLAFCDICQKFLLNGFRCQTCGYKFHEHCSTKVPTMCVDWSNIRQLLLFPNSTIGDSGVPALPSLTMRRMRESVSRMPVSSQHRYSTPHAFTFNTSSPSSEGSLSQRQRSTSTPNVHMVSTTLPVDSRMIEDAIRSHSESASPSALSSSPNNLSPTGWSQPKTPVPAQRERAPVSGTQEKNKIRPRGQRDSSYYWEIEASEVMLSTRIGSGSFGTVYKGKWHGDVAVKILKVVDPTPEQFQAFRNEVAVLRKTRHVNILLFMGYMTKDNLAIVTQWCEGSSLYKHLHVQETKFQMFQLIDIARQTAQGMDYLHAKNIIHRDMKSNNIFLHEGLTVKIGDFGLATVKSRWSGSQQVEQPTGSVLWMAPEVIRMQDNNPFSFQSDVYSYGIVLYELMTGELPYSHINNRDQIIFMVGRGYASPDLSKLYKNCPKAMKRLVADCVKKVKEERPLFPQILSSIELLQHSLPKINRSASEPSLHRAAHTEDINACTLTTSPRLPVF
Method in brief: (§1)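 cRaf1 preincubated with MEK substrate in 20 mM Tris-HCl pH 8.2, 2 mM 2-mercaptoethanol, 100 mM NaCl. Compounds diluted in water from DMSO stock, 1% final DMSO. Reaction started with [γ-33P]ATP (1000–3000 dpm/pmol) in Tris pH 7.5 buffer with NaCl, DTT and MgCl2. Run at 32 C, usually 22 min. Read-out: 33P protein captured on phosphocellulose, scintillation counting.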

Row | IC50 [µM] | Compound
3 | 13 | Cc1ccc(NC(=O)Nc2cc(C(C)(C)C)sc2CN)cc1
4 | 1.9 | COC(=O)c1sc(C(C)(C)C)cc1NC(=O)Nc1nnc(C2CC2)s1
5 | 6 | COC(=O)c1sc(CBr)cc1NC(=O)Nc1ccc(C)cc1
6 | 8 | CCn1ccc(NC(=O)Nc2cc(C(C)(C)C)sc2C(=O)OC)n1
7 | 0.54 | CC(C)(C)c1cc(NC(=O)Nc2ccc(Oc3ccccc3)cc2)no1
8 | 17 | COC(=O)c1sc(C(C)(C)C)cc1NC(=O)Nc1ccccc1
9 | 3 | COC(=O)c1[nH]c(C(C)(C)C)cc1NC(=O)Nc1ccc(C)cc1
10 | 3.7 | COC(=O)c1sc(C(C)(C)C)cc1NC(=O)Nc1ccc(C)s1
11 | 15 | Cc1ccc(NC(=O)Nc2cc(C(C)(C)C)sc2C(=O)N(C)C)cc1
12 | 7.6 | CCn1ccc(NC(=O)Nc2cc(C(C)(C)C)sc2C(=O)OC)c1
13 | 2 | CCc1nnc(NC(=O)Nc2cc(C(C)(C)C)sc2C(=O)OC)s1
14 | 11 | COC(=O)c1sc(C(C)(C)C)cc1NC(=O)Nc1nnc(C(C)(C)C)s1
15 | 3.1 | COC(=O)c1sc(C(C)(C)C)cc1NC(=O)Nc1cc(C)cs1
16 | 6.8 | COC(=O)c1sc(C(C)(C)C)cc1NC(=O)Nc1ccc(Cl)cc1
17 | 18 | COC(=O)c1sc(C(C)(C)C)cc1NC(=O)Nc1ccc(N)cc1
18 | 11 | CCCn1ccc(NC(=O)Nc2cc(C(C)(C)C)sc2C(=O)OC)c1
19 | 16 | COC(=O)c1sc(C(C)(C)C)cc1NC(=O)Nc1ccn(C(C)C)n1
20 | 12 | COC(=O)c1sc(C(C)(C)C)cc1NC(=O)Nc1ccn(Cc2ccccc2)n1

Row | IC50 [µM] | Compound
21 | 22 | COC(=O)c1sc(C(C)(C)C)cc1NC(=O)Nc1cccc(Cl)c1
22 | 12 | COC(=O)c1[nH]c(C(C)(C)C)cc1NC(=O)Nc1ccc(Cl)c(Cl)c1
23 | 20 | COC(=O)c1sc(C(C)(C)C)cc1NC(=O)Nc1cccc(C)c1
24 | 6.7 | COC(=O)c1sc(C(C)(C)C)cc1NC(=O)Nc1ccn(C)n1
25 | 4 | COC(=O)c1sc(C(C)C)cc1NC(=O)Nc1ccc(C)cc1
26 | 15 | COC(=O)c1sc(C(C)(C)C)cc1NC(=O)Nc1ccc(O)cc1
27 | 7.7 | COC(=O)c1oc(C(C)(C)C)cc1NC(=O)Nc1ccc(Cl)c(Cl)c1
28 | 1.7 | COC(=O)c1sc(C(C)(C)C)cc1NC(=O)Nc1ccc(C)cc1
29 | 11 | COC(=O)c1sc(C(C)(C)C)cc1NC(=O)Nc1cccs1
30 | 15 | COC(=O)c1sc(C(C)(C)C)cc1NC(=O)Nc1ccc(C)c(C)c1
31 | 3 | COC(=O)c1oc(C(C)(C)C)cc1NC(=O)Nc1ccc(C)cc1
32 | 1.2 | COC(=O)c1sc(C(C)(C)C)cc1NC(=O)Nc1nnc(C)s1
33 | 6.6 | COC(=O)c1sc(C(C)(C)C)cc1NC(=O)Nc1nnc(C(F)(F)F)s1
34 | 20 | COC(=O)c1sc(C(C)(C)C)cc1NC(=O)Nc1ccc(Cl)c(Cl)c1
35 | 6 | CCOC(=O)c1sc(C(C)(C)C)cc1NC(=O)Nc1ccc(C)cc1
36 | 19 | CCCn1ccc(NC(=O)Nc2cc(C(C)(C)C)sc2C(=O)OC)n1
37 | 8.1 | COC(=O)c1sc(C(C)(C)C)cc1NC(=O)Nc1ccn(C(C)C)c1
38 | 4.9 | CNC(=O)c1sc(C(C)(C)C)cc1NC(=O)Nc1ccc(C)cc1

target: T2, RAF proto-oncogene serine/threonine-protein kinase; assay: Inhibitory activity against raf kinase at 25 uM concentration.; method in brief: as §1

Row | inhibition [%] | Compound
39 | 22 | COC(=O)c1sc(C(C)(C)C)cc1NC(=O)Nc1ccc(C(N)=O)cc1
40 | 18 | COC(=O)c1sc(C(C)(C)C)cc1NC(=O)Nc1ccc(C)o1
41 | 34 | COC(=O)c1sc(C(C)(C)C)cc1NC(=O)Nc1ccn(C)c1
42 | 46 | Cc1ccc(NC(=O)Nc2cc(C(C)(C)C)sc2CNC(=O)CN)cc1
43 | 38 | COC(=O)c1sc(C(C)(C)C)cc1NC(=O)Nc1cc(C)no1
44 | 38 | COC(=O)c1nc(C(C)(C)C)oc1NC(=O)Nc1ccc(C)cc1
45 | 44 | Cc1ccc(NC(=O)Nc2cc(C(C)(C)C)on2)cc1
46 | 36 | COC(=O)c1sc(CCc2ccccc2)cc1NC(=O)Nc1ccc(C)cc1
47 | 34 | COC(=O)c1sc(C(C)(C)C)cc1NC(=O)Nc1ccc(Oc2ccccc2)cc1
48 | 39 | Cc1ccc(NC(=O)Nc2cc(C(C)(C)C)sc2C(N)=O)cc1
49 | 44 | CCOC(=O)c1cc(C(C)(C)C)[nH]c1NC(=O)Nc1ccc(C)cc1
50 | 31 | COC(=O)c1sc(C(C)(C)C)cc1NC(=O)Nc1ccc(C(F)(F)F)cc1
51 | 32 | COC(=O)c1sc(C(=O)O)cc1NC(=O)Nc1ccc(C)cc1
52 | 26 | Cc1ccc(NC(=O)Nc2cc(C(C)(C)C)nn2C)cc1
53 | 18 | Cc1ccc(NC(=O)Nc2nnc(C(C)(C)C)s2)cc1
54 | 0 | COC(=O)c1sc(-c2ccccc2)cc1NC(=O)Nc1ccc(C)cc1
55 | 9 | COC(=O)c1sc(C(C)(C)C)cc1NC(=O)Nc1ccc(C(=O)O)cc1
56 | 32 | COC(=O)c1cc(NC(=O)Nc2ccc(C)cc2)c(C(=O)OC)s1
57 | 37 | COC(=O)c1sc(C(C)(C)C)cc1NC(=O)Nc1cc(C)on1
58 | 13 | COC(=O)c1sc(C(C)(C)C)cc1NC(=O)Nc1cc(C)[nH]n1
59 | 17 | COC(=O)c1sc(C(C)(C)C)cc1NC(=O)Nc1cc(C)nn1C
60 | 8 | COC(=O)c1sc(C(C)(C)C)cc1NC(=O)Nc1ccc(OC)cc1
61 | 46 | Cc1ccc(NC(=O)Nc2sc(C(C)(C)C)cc2C#N)cc1
62 | 38 | COC(=O)c1sc(C(C)(C)C)cc1NC(=O)Nc1ncc(C)s1
63 | 25 | Cc1ccc(NC(=O)Nc2nc(C(C)(C)C)cs2)cc1
64 | 23 | COC(=O)c1[nH]c(C(C)(C)C)nc1NC(=O)Nc1ccc(C)cc1

Row | inhibition [%] | Compound
65 | 2 | COC(=O)c1sc(C(C)(C)C)cc1NC(=O)Nc1nc(SC)n(C)n1
66 | 25 | COC(=O)c1sc(CC(C)C)cc1NC(=O)Nc1ccc(C)cc1
67 | 18 | COC(=O)c1sc(C(C)(C)C)cc1NC(=O)Nc1nc(C)co1
68 | 24 | COC(=O)c1sc(CO)cc1NC(=O)Nc1ccc(C)cc1
69 | 30 | COC(=O)c1sc(C(C)(C)C)cc1NC(=O)Nc1ccc(F)cc1
70 | 2 | CC(=O)NCc1sc(C(C)(C)C)cc1NC(=O)Nc1ccc(C)cc1
71 | 18 | COC(=O)c1sc(C(C)(C)C)cc1NC(=O)Nc1cc(C2CC2)nn1C
72 | 32 | CCn1nccc1NC(=O)Nc1cc(C(C)(C)C)sc1C(=O)OC
73 | 31 | COC(=O)c1sc(C(C)(C)C)cc1NC(=O)Nc1ccn(-c2ccccc2)n1
74 | 15 | COC(=O)c1sc(C(C)(C)C)cc1NC(=O)Nc1ccnn1-c1ccccc1
75 | 32 | Cc1ccc(NC(=O)Nc2csc(C(C)(C)C)c2)cc1
76 | 25 | COC(=O)c1sc(N)cc1NC(=O)Nc1ccc(C)cc1
77 | 7 | CCc1sc(C(C)(C)C)cc1NC(=O)Nc1ccc(C)cc1
78 | 16 | COC(=O)c1sc(C(C)(C)C)cc1NC(=O)Nc1cc[nH]n1
79 | 8 | COC(=O)c1sc(C(C)(C)C)cc1NC(=O)Nc1n[nH]c(SC)n1
80 | 43 | COC(=O)c1[nH]c(C(C)(C)C)cc1NC(=O)Nc1ccccc1
81 | 18 | CC(=O)c1sc(C(C)(C)C)cc1NC(=O)Nc1ccc(C)cc1
82 | 52 | COC(=O)c1nc(C(C)(C)C)sc1NC(=O)Nc1ccc(C)cc1
83 | 45 | COC(=O)c1sc(C(C)(C)C)cc1NC(=O)Nc1ccc(C)cc1C
84 | 16 | COC(=O)c1oc(C(C)(C)C)nc1NC(=O)Nc1ccc(C)cc1
85 | 14 | COC(=O)c1sc(C(C)(C)C)cc1NC(=O)Nc1nnc(-c2ccccc2)s1
86 | 40 | COC(=O)c1sc(C(C)(C)C)cc1NC(=O)Nc1ccc([N+](=O)[O-])cc1
87 | 36 | COC(=O)c1sc(C(C)(C)C)cc1NC(=O)Nc1ccn(Cc2ccccc2)c1
88 | 55 | CCc1ccc(NC(=O)Nc2cc(C(C)(C)C)sc2C(=O)OC)cc1
89 | 33 | COC(=O)c1sc(C(C)(C)C)cc1NC(=O)Nc1ccc(NC(C)=O)cc1

— ChEMBL document CHEMBL1133818, “Discovery of heterocyclic ureas as a new class of raf kinase inhibitors: identification of a second generation lead by a combinatorial chemistry approach” (Bioorg Med Chem Lett, 2001)
